# Data reported in ChEMBL document CHEMBL4196081, “Synthesis and antimycobacterial activity of 1-(β-d-Ribofuranosyl)-4-coumarinyloxymethyl- / -coumarinyl-1,2,3-triazole” (Eur J Med Chem, 2018).
# Calls of active or inactive are those of the source. No cut-off for these calls is given here.
# Columns and labels:
# [1] = Cytotoxicity against human THP1 cells assessed as cell viability at 4.68 ug/ml after 48 hrs by MTT assay relative to control; format: cell-based; settings: THP-1 cells, read-out: Activity
# Outline: (§1)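 THP-1 cells (human monocytic line) seeded at 10^4 per well and adhered with phorbol myristate acetate (20 ng/mL). Then given fresh RPMI with 10% foetal calf serum and 2 mM L-glutamine, plus compound by serial double dilution (4.68–150 µg/mL), with DMSO and no-DMSO controls. Incubated 24 or 48 h at 37 °C, 5% CO2. MTT added for 4 h, formazan dissolved in DMSO, A540 read, percentage survival calculated.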
# [2] = system: Mycobacterium tuberculosis; assay: Antimycobacterial activity against Mycobacterium tuberculosis H37Rv after 10 days by MABA; format: functional; settings: 240 h
# Outline: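 MABA in 7H9 medium: log-phase culture passed through 8 µm filter, density set by OD600 and McFarland standards, 1 × 10^6 cells per well with drug dilutions; aerobic incubation 37 °C 10 days, then 0.02 % resazurin, overnight 37 °C. MIC = lowest concentration preventing blue-to-pink change. Triplicate; medium+inoculum and medium-only controls.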
# [3] = system: Mycobacterium tuberculosis; assay: Antimycobacterial activity against MDR Mycobacterium tuberculosis isolate 591 after 15 days by MABA; format: functional; settings: isolate 591, 360 h
# Outline: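 MABA in 7H9 medium on MDR clinical isolate 591: filtered single-cell suspension, 1 × 10^6 cells per well with drug dilutions, aerobic 37 °C; 0.02 % resazurin added on day 15, overnight 37 °C. MIC = lowest concentration preventing blue-to-pink change. Triplicate; medium+inoculum and medium-only controls.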
# [4] = system: Mycobacterium tuberculosis; assay: Bactericidal activity against Mycobacterium tuberculosis H37Rv after 4 weeks by MABA; format: functional; settings: 672 h
# [5] = system: Mycobacterium tuberculosis; assay: Bactericidal activity against MDR Mycobacterium tuberculosis isolate 591 after 4 weeks by MABA; format: functional; settings: isolate 591, 672 h
# [6] = system: Mycobacterium tuberculosis; assay: Ratio of MBC to MIC for Mycobacterium tuberculosis H37Rv; format: functional
# [7] = system: Mycobacterium tuberculosis; assay: Ratio of MBC to MIC for MDR Mycobacterium tuberculosis isolate 591; format: functional
# [8] = system: Mycobacterium tuberculosis; assay: Potency index, ratio of isoniazid MIC to compound MIC for antimycobacterial activity against MDR Mycobacterium tuberculosis isolate 591; format: functional
# [9] = system: Mycobacterium tuberculosis; assay: Potency index, ratio of rifampicin MIC to compound MIC for antimycobacterial activity against MDR Mycobacterium tuberculosis isolate 591; format: functional
# [10] = system: Mycobacterium tuberculosis; assay: Potency index, ratio of ethambutol MIC to compound MIC for antimycobacterial activity against MDR Mycobacterium tuberculosis isolate 591; format: functional
# [11] = system: Mycobacterium tuberculosis; assay: Potency index, ratio of streptomycin MIC to compound MIC for antimycobacterial activity against MDR Mycobacterium tuberculosis isolate 591; format: functional
# [12] = system: Mycobacterium tuberculosis; assay: Antimycobacterial activity against Mycobacterium tuberculosis H37Rv assessed as induction of cell wall disintegration at 1.38 uM after 30 mins by TEM analysis; format: functional, organism-based
# [13] = system: Mycobacterium tuberculosis; assay: Antimycobacterial activity against Mycobacterium tuberculosis H37Rv assessed as cells with vacuole formation at 1.38 uM after 30 mins by TEM analysis; format: functional, organism-based
# [14] = molecular target: T1, Enoyl-[acyl-carrier-protein] reductase [NADH] (Mycobacterium tuberculosis) (UniProt P9WGR1); assay: Inhibition of Mycobacterium tuberculosis H37Rv InhA expressed in Escherichia coli at 5 to 100 uM preincubated for 30 mins followed by crotonoyl-CoA substrate and NADH addition measured over 15 mins by spectrophotometric method
# T1 sequence (whole entry): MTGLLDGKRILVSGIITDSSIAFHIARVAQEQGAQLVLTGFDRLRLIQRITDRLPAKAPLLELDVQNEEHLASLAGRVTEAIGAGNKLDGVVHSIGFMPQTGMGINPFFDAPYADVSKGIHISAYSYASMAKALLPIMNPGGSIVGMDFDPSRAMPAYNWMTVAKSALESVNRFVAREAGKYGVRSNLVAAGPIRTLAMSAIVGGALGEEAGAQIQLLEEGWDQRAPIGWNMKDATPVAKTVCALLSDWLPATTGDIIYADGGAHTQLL
# Outline: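 Purified recombinant InhA (Rv1484, cloned in E. coli), 2 µg, preincubated 30 min with compound at 5 µM final (DMSO ≤1 % v/v) in 100 mM sodium phosphate pH 7.5; started with 100 µM NADH and 100 µM crotonoyl-CoA; A340 followed 15 min at room temperature. Triplicate.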
# [15] = molecular target: DNA gyrase subunit B (Escherichia coli) (UniProt P0AES6); assay: Inhibition of Escherichia coli DNA gyrase-B at 0.66 to 100 uM using relaxed pUC19 DNA as substrate after 1 hr by bromophenol blue dye based agarose gel electrophoresis method
# Outline: (§2)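 E. coli DNA gyrase, 1 unit, with 0.3 µg relaxed pUC19 plasmid in 1X gyrase assay buffer. Compound added as 0.2 µL from 100 µM stock; ciprofloxacin positive control, DMSO solvent control. Incubated 37 °C for 1 h, stopped with 50% glycerol/0.25% bromophenol blue. Run on 1% agarose in 0.5X TBE pH 8.3, 16 h at 30 mA, ethidium bromide stained, UV visualised for supercoiling.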
# DNA gyrase subunit B = DNA gyrase subunit B (Escherichia coli, UniProt P0AES6); assay: Inhibition of Escherichia coli DNA gyrase-B using relaxed pUC19 DNA as substrate after 1 hr by bromophenol blue dye based agarose gel electrophoresis method; outline: as §2
# THP-1 = assay: Cytotoxicity against human THP1 cells assessed as growth inhibition after 24 to 48 hrs by MTT assay; format: cell-based; outline: as §1
# [16] = Selectivity index, ratio of IC50 for cytotoxicity against human THP1 cells to MIC for Mycobacterium tuberculosis H37Rv; format: toxicity, cell-based; settings: THP-1 cells, read-out: Selectivity Index
# Outline: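 THP-1 cells, 10^4/well, adhered with PMA 20 ng/mL, in RPMI with 10 % FCS and 2 mM L-glutamine; exposed to 4.68–150 µg/mL for 24 and 48 h at 37 °C, 5 % CO2; MTT 4 h, formazan in DMSO, A540. Index = THP-1 IC50 divided by H37Rv MABA MIC.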
# [17] = Cytotoxicity against human THP1 cells assessed as cell viability at 4.68 ug/ml after 24 hrs by MTT assay relative to control; format: cell-based; settings: THP-1 cells, read-out: Activity; outline: as §1
# [18] = Cytotoxicity against human THP1 cells assessed as cell viability at 9.36 ug/ml after 24 hrs by MTT assay relative to control; format: cell-based; settings: THP-1 cells, read-out: Activity; outline: as §1
# [19] = Cytotoxicity against human THP1 cells assessed as cell viability at 9.36 ug/ml after 48 hrs by MTT assay relative to control; format: cell-based; settings: THP-1 cells, read-out: Activity; outline: as §1
# [20] = Cytotoxicity against human THP1 cells assessed as cell viability at 18.72 ug/ml after 24 hrs by MTT assay relative to control; format: cell-based; settings: THP-1 cells, read-out: Activity; outline: as §1
# [21] = Cytotoxicity against human THP1 cells assessed as cell viability at 18.72 ug/ml after 48 hrs by MTT assay relative to control; format: cell-based; settings: THP-1 cells, read-out: Activity; outline: as §1
# [22] = Cytotoxicity against human THP1 cells assessed as cell viability at 37.48 ug/ml after 24 hrs by MTT assay relative to control; format: cell-based; settings: THP-1 cells, read-out: Activity; outline: as §1
# [23] = Cytotoxicity against human THP1 cells assessed as cell viability at 37.48 ug/ml after 48 hrs by MTT assay relative to control; format: cell-based; settings: THP-1 cells, read-out: Activity; outline: as §1
# [24] = Cytotoxicity against human THP1 cells assessed as cell viability at 75 ug/ml after 24 hrs by MTT assay relative to control; format: cell-based; settings: THP-1 cells, read-out: Activity; outline: as §1
# [25] = Cytotoxicity against human THP1 cells assessed as cell viability at 75 ug/ml after 48 hrs by MTT assay relative to control; format: cell-based; settings: THP-1 cells, read-out: Activity; outline: as §1
# [26] = Cytotoxicity against human THP1 cells assessed as cell viability at 150 ug/ml after 24 hrs by MTT assay relative to control; format: cell-based; settings: THP-1 cells, read-out: Activity; outline: as §1
# [27] = Cytotoxicity against human THP1 cells assessed as cell viability at 150 ug/ml after 48 hrs by MTT assay relative to control; format: cell-based; settings: THP-1 cells, read-out: Activity; outline: as §1
# [28] = system: Mycobacterium tuberculosis; assay: Antimycobacterial activity against Mycobacterium tuberculosis H37Rv assessed as induction of cell wall disintegration at 4.15 uM after 30 mins by TEM analysis; format: functional, organism-based
# [29] = system: Mycobacterium tuberculosis; assay: Antimycobacterial activity against Mycobacterium tuberculosis H37Rv assessed as cells with vacuole formation at 4.15 uM after 30 mins by TEM analysis; format: functional, organism-based
# [30] = system: Mycobacterium tuberculosis; assay: Antimycobacterial activity against Mycobacterium tuberculosis H37Rv assessed as induction of cell wall disintegration at 0.05 uM after 30 mins by TEM analysis; format: functional, organism-based
Structure (SMILES),"viability at 48 h, 4.68 ug/ml [1] [%]",MIC [2] [µM],MIC [3] [µM],MBC [4] [µM],MBC [5] [µM],Ratio [6],Ratio [7],IC50 (THP-1) [µM],selectivity ratio [16],"viability at 24 h, 4.68 ug/ml [17] [%]","viability at 24 h, 9.36 ug/ml [18] [%]","viability at 48 h, 9.36 ug/ml [19] [%]","viability at 24 h, 18.72 ug/ml [20] [%]","viability at 48 h, 18.72 ug/ml [21] [%]","viability at 24 h, 37.48 ug/ml [22] [%]","viability at 48 h, 37.48 ug/ml [23] [%]","viability at 24 h, 75 ug/ml [24] [%]","viability at 48 h, 75 ug/ml [25] [%]","viability at 24 h, 150 ug/ml [26] [%]","viability at 48 h, 150 ug/ml [27] [%]",other results
Cc1cc(=O)oc2cc(OCc3cn([C@@H]4O[C@H](CO)[C@@H](O)[C@H]4O)nn3)ccc12,95,5.1,10.3,6.4,11.5,1.25,1.13,> 385,75.4,100,100,94,100,84,100,74,97,68,84,60,Ratio [8]: 7 - 420; Ratio [9]: 7 - 420; Ratio [10]: 7 - 420; Ratio [11]: 7 - 420; Activity [12]: Active; Activity [13]: Active; inhibition [14]: Active; inhibition [15]: Active; IC50 (DNA gyrase subunit B): 0.8 µM
Cc1cc(=O)oc2cc(-c3cn([C@@H]4O[C@H](CO)[C@@H](O)[C@H]4O)nn3)ccc12,96,16.6,22.2,16.7,22.2,1,1,> 417,25,100,100,90,99,87,99,77,96,64,84,60,Activity [28]: Active; Activity [29]: Active; inhibition [14]: Active; inhibition [15]: Active; IC50 (DNA gyrase subunit B): 3.2 µM
NNC(=O)c1ccncc1 [ISONIAZID],84,0.2,2190,0.3,–,1.6,–,547,2740,90,85,74,83,67,68,57,50,41,48,40,Activity [30]: Active
